Sampled rows, rich in hits. Any-hit rate of the full collection: about 3.5%.
RGS4 act = potentiators or activators of RGS4; HEK293 M3R/inducible RGS4, carbachol calcium flux Fluo4; hits give low values; 0.92% of 310,000 active; B-score at 10 µM; AID 463111;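 active = B-score of the integrated calcium signal more than 4 SD below the library mean, with starting fluorescence not abnormally high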;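 also: negative B-score means reduced calcium response which marks RGS4 activation or potentiation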
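Reagent: ECmax carbachol challenge; Test system: M3R-expressing HEK293 line, RGS4 induced by doxycycline; Schedule: overnight RGS4 induction, 30 min dye load 37 °C, 20 min compound RT; Detection: calcium dye Fluo4 fluorescence; Read-out: Agonist-evoked peak-minus-minimum fluorescence over baseline, integrated ratio, B score.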
MrgX1 antag = human MrgX1 receptor antagonism, primary screen; Q96LB2; MRGX1-HEK293 calcium flux, Fluo-4, BAM8-22 antagonism; hits give low values; B-score at 10 µM; 1.3% of 310,000 active;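 active = calcium-response B-score plate-corrected more than 3 library SD below zero, starting fluorescence within 5 deviations, no agonist response on first addition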;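 also: peak minus trough fluorescence over baseline after final BAM8-22 challenge near maximal dose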
Target sequence (Q96LB2 whole entry, looked up): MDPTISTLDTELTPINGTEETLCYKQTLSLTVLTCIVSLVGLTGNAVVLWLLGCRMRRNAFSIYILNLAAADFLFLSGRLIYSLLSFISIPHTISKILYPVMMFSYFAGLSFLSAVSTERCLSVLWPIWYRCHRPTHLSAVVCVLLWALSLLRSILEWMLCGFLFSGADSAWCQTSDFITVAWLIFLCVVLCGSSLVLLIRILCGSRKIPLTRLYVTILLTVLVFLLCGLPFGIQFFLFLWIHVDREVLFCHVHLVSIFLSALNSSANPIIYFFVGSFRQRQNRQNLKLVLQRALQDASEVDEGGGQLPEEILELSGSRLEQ
MrgX1 ag = human MrgX1 receptor agonism, primary screen. Q96LB2. MrgX1-HEK293 cells, Fluo-4 calcium fluorescence, agonist mode; hits give high values. B-score at 10 µM. 0.44% of 310,000 active. AID 588627;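 active = calcium response B-score plate-corrected fluorescence ratio at least 3 library SD, with starting fluorescence B-score inside 5 SD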
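Material – MrgX1-expressing HEK293 cells · Input – 15,000 cells seeded per well · Dosing – compound as first of three additions · Times – overnight seeding, then 1 h dark dye loading · Measured by – kinetic Fluo-4 NW fluorescence of intracellular calcium · Read-out – B-scored fluorescence response ratio · Benchmarks – positive and negative control wells on each plate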
MrgX1 allo act = allosterically activates human MrgX1 receptor signaling; B-score at 10 µM; MrgX1-HEK293, Fluo-4 calcium flux, FDSS; hits give high values; 0.63% of 310,000 active;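 active = plate-corrected calcium response at least 3 library SD above typical, normal starting fluorescence, not activating the receptor alone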;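 also: compound read alongside a low EC10 to EC30 dose of BAM8-22 agonist; peak minus trough fluorescence over baseline measured at the second addition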
RGS4 inh = inhibitors of human RGS4; P49798; 0.45% of 310,000 active; HEK293 M3R/RGS4 inducible, Fluo-4 calcium flux; hits give high values; triggered by carbachol at its EC20; AID 463165; B-score at 10 µM;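 active = B-score, a plate-corrected calcium signal, over three deviations above library mean, with baseline fluorescence within five deviations of library mean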;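 also: RGS4 expression induced by doxycycline in cells with stable M3 receptor; B-score is computed from the integrated fluorescence ratio over baseline after carbachol; higher B-score means a larger calcium signal and so more RGS4 inhibition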
Target sequence (P49798 whole entry, looked up): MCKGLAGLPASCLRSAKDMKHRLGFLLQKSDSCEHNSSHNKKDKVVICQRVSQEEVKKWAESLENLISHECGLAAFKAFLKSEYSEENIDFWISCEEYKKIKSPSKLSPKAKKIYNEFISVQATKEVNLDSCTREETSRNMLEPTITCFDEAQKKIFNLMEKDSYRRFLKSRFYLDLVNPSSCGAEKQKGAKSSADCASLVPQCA
MrgX1 ag confirm = human MrgX1 agonism, re-confirmation screen; MrgX1-HEK293, Fluo-4 calcium fluorescence, FDSS; 78% of 600 active; activation, % at 10 µM; shares compounds with MrgX1 ag;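 active = calcium signal rise, corrected for plate position, at least 3 library SD high, with starting brightness within 5 such deviations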
HEK293 Ca flux = MrgX1 antagonist counter-screen hit in parental HEK293 cells; 2% of 4,000 active; shares compounds with MrgX1 antag; AID 624111; Fluo-4 calcium fluorescence, FDSS; fluorescence ratio F(max-min)/F0 at 10 µM;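 active = duplicate-averaged calcium fluorescence ratio at least three times the standard deviation of buffer wells, a nonspecific response in parental cells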
HEK293 Ca counter = counter-screen for MrgX1 allosteric activators: effect in parental HEK293 cells. shares compounds with MrgX1 antag. parental HEK293 calcium flux, Fluo-4 fluorescence ratio; hits give high values. fluorescence ratio F(max-min)/F0 at 10 µM. 0.4% of 4,000 active. AID 624114;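 active = calcium fluorescence ratio, averaged over duplicates, at least 3 SD of the buffer-well ratio, meaning a nonspecific response in receptor-free cells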;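 also: untransfected parental HEK293 lacking MrgX1 used as counterscreen for MrgX1 allosteric activators; fluorescence change taken during the second addition on a kinetic imager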
HEK293 Ca cntr2 = MrgX1 activator counter-screen hit in parental HEK293 cells. 8.7% of 4,000 active. shares compounds with MrgX1 antag. Fluo-4 calcium fluorescence (FDSS); hits give high values. fluorescence ratio F(max-min)/F0 at 10 µM;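 active = calcium fluorescence ratio at least three times the spread of buffer wells, meaning a non-specific response in parental cells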
Starred values were filed as active, the others as inactive; i = inactive; x = no result given.

SMILES | RGS4 act | MrgX1 antag | MrgX1 ag | MrgX1 allo act | RGS4 inh | MrgX1 ag confirm | HEK293 Ca flux | HEK293 Ca counter | HEK293 Ca cntr2
O=C(c1ccc([N+](=O)[O-])o1)N1CCN(c2nc3c(F)cc(F)cc3s2)CC1 | i | i | i | i | i | x | x | x | x
Cc1coc2cc3oc(=O)ccc3cc12 | i | i | i | i | i | x | x | x | x
CC(=O)c1cccc(NC(=O)NNC(=O)c2ccc(-c3ccccc3)cc2)c1 | i | i | i | i | i | x | x | x | x
COc1ccc(CNc2oc(COc3ccccc3)nc2C#N)cc1 | i | i | i | i | i | x | x | x | x
COC(=O)C1=C(C)OC(N)=C(C#N)C1c1cc(OC)c(OCC(N)=O)cc1Cl (stereo unspecified) | i | i | 43* | i | i | 230%* | i | i | 56*
CC1CCCCN1CCCNC(=O)CN1C(=O)c2cccnc2Oc2ccccc21 (stereo unspecified) | i | i | i | i | i | x | x | x | x
C=CCNc1ncnc2c1[nH]c1ccc(Cl)cc12 | i | i | 65* | i | i | 353%* | i | i | 59*
Cc1[nH]n(-c2ccccc2)c(=O)c1N=Nc1nccs1 | i | i | 66* | i | i | 261%* | i | i | 51*
COc1cc(/C=C/C(=O)CC(=O)/C=C/c2ccc(O)c(OC)c2)ccc1O | i | i | 143* | i | i | i | 0.033* | i | 212*
Nc1ccc2c(c1)CC(=O)c1ccccc1S2 | i | i | 42* | i | i | 102%* | i | i | i
COc1cc2ncnc(NCc3ccc(Cl)cc3)c2cc1OC | i | i | 33* | i | i | 136%* | i | i | i
O=C(CCN1CCc2ccccc2C1)Nc1ccc2c(c1)OCO2 | i | i | i | i | i | x | x | x | x
CN(Cc1cccs1)C(=O)CCCc1c[nH]c2ccccc12 | i | i | 27* | i | i | 161%* | i | i | i
CCC1Oc2ccccc2N(CC(=O)NC2CC2)C1=O (stereo unspecified) | i | i | i | i | i | x | x | x | x
Cc1ccc(SCc2c(-c3ccccc3)nn(C)c2Cl)cc1 | i | i | i | i | i | x | x | x | x
CCOc1ccccc1NC(=O)CSc1ccc(-c2sc(C)nc2C)nn1 | i | i | 37* | i | i | 170%* | i | i | i
CC(C)c1ccc(N(C(=O)c2csnn2)C(C(=O)NC2CCCC2)c2cccnc2)cc1 (stereo unspecified) | i | i | 33* | i | i | i | i | i | i
C#CCOCCOCCOCCNc1nc(N2CCN(C(=O)[C@H](CCCCN)n3cc([C@@H](N)CO)nn3)CC2)nc(N2CCN(C(=O)[C@H](Cc3cc4ccccc4[nH]3)n3cc([C@@H](N)CC(C)C)nn3)CC2)n1 | i | i | i | i | i | x | x | x | x
CSc1nc(C)c(CCO)c(=O)[nH]1 | i | i | i | i | i | x | x | x | x
O=C(NNC(=S)NC(=O)c1ccccc1[N+](=O)[O-])c1ccc(Cl)cc1Cl | i | i | 71* | i | i | 218%* | i | i | i
CSc1nnc(C)c(/C=C/Nc2ccc(Cl)cc2)n1 | i | i | 45* | i | i | 248%* | 0.36* | i | 74*
CC1(C)C2CC[C@]3(C)C(CC=C4[C@@H]5C[C@@](C)(CO)[C@@H](O)C[C@]5(C(=O)O)CC[C@]43C)[C@@]2(C)CC[C@@H]1O (stereo partly specified) | i | i | i | i | i | x | x | x | x
Nc1ncccc1OCc1ccc(Cl)c(Cl)c1 | i | i | 41* | i | i | 172%* | i | i | i
CN(C)c1ccc(/C=C/c2nc3ccccc3c(=O)[nH]2)cc1 | -7* | i | 27* | i | i | i | i | i | 55*
Cc1oc2cc(O)ccc2c(=O)c1-c1nncn1-c1ccccc1 | i | i | 30* | i | i | i | i | i | i
SMILES | RGS4 act | MrgX1 antag | MrgX1 ag | MrgX1 allo act | RGS4 inh | MrgX1 ag confirm | HEK293 Ca flux | HEK293 Ca counter | HEK293 Ca cntr2
CCC(=O)NC(=S)NNC(=O)c1ccc([N+](=O)[O-])cc1 | i | i | i | i | i | x | x | x | x
N#CCn1c(CCl)nc2ccccc2c1=O | i | i | 42* | i | i | 198%* | i | i | i
Cc1cccc2c1N(CCCOc1ccc(C(C)(C)C)cc1)C(=O)C2=O | i | i | i | i | i | x | x | x | x
Cc1nn(CC(=O)NCCCN2CC(C)CC(C)C2)c(=O)c2cccn12 (stereo unspecified) | i | i | i | i | i | x | x | x | x
Nc1nc(-c2ccc3c(c2)CCO3)cs1 | i | i | 38* | i | i | 175%* | i | i | i
O=C1NC(Nc2ccccn2)(C(F)(F)F)C(=O)N1c1ccc(F)cc1 (stereo unspecified) | i | i | 32* | i | i | 207%* | i | i | 54*
CCCCOc1ccc(CSC(=N)N)cc1Cl | i | i | 35* | i | i | 164%* | i | i | i
COc1cc(/C=C(\C#N)C(=O)c2c[nH]c3ccccc23)cc(OC)c1O | i | i | 70* | i | i | 461%* | i | i | 105*
O=C(O)c1cccc(S(=O)(=O)Nc2ccc3c(c2)CCC3)c1 | i | i | i | i | i | x | x | x | x
COc1cc2c(cc1OC)C(c1ccccc1C(F)(F)F)CC(=O)N2 (stereo unspecified) | i | i | 29* | i | i | i | i | i | i
COc1ccc(-c2cccc(NS(=O)(=O)c3cc([N+](=O)[O-])c(C)c([N+](=O)[O-])c3)c2)nn1 | i | i | i | i | i | x | x | x | x
Cc1ccc(N/C(N)=N/c2nc(C)cc(N3CCCCC3)n2)c(C)c1 | i | i | 34* | i | i | 137%* | i | i | i
COC(=O)c1ccc(C(=O)OC)c(NC(=O)CCC(=O)O)c1 | i | i | i | i | i | x | x | x | x
CCOC(=O)c1ccc2c(c1)N(CC#N)C(=O)C(C)(C)O2 | i | i | 50* | i | i | 109%* | i | i | 46*

Screening results from PubChem BioAssay.
